Measurements: ChEMBL document CHEMBL4627249, “New modification strategy of matrine as Hsp90 inhibitors based on its specific L conformation for cancer treatment” (Bioorg Med Chem, 2020)

What was measured:
HeLa = experiment: Antiproliferative activity against human HeLa cells assessed as reduction in cell viability after 48 hrs by MTT assay; assay type: functional, cell-based
Method in brief: (§1)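 HepG2 or HeLa cells in DMEM with 10% FBS and 1% penicillin-streptomycin were preincubated 24 h (37 °C, 5% CO2). They were then exposed for 48 h to 1, 5, 10, 20, 50 and 100 µM, diluted in medium from DMSO stocks. MTT (5 mg/mL, 20 µL) was added for 4 h, formazan dissolved in DMSO, and A490 read. Each concentration was run in triplicate. IC50 is the mean from dose-response curves of at least three independent experiments; cisplatin was the positive control.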

HepG2 = experiment: Antiproliferative activity against human HepG2 cells assessed as reduction in cell viability after 48 hrs by MTT assay; assay type: functional, cell-based; conditions: HepG2, 48 h; method in brief: as §1
[1] = biological target: Heat shock protein HSP90 (Homo sapiens) (UniProt P07900+P08238)
MDA-MB-231 = experiment: Antiproliferative activity against human MDA-MB-231 cells assessed as reduction in cell viability after 48 hrs by MTT assay; assay type: functional, cell-based; conditions: MDA-MB-231, 48 h

Structure (SMILES)	IC50 (HeLa)	IC50 (HepG2)	ΔTm [1]	IC50 (MDA-MB-231)
Nc1c2c(nc3ccc([N+](=O)[O-])cc13)N1C[C@@H]3CCCN4CCC[C@@H]([C@H]34)[C@H]1CC2	69.2 µM	35.1 µM	-0.24 °C	24.4 µM
Nc1c2c(nc3ccccc13)N1C[C@@H]3CCCN4CCC[C@@H]([C@H]34)[C@H]1CC2	23.3 µM	14.3 µM	-3.12 °C	22.2 µM
COc1ccc2nc3c(c(N)c2c1)CC[C@@H]1[C@H]2CCCN4CCC[C@@H](CN31)[C@@H]24	18 µM	10.9 µM	-5.48 °C	21.2 µM
Nc1c2c(nc3ccc(Cl)cc13)N1C[C@@H]3CCCN4CCC[C@@H]([C@H]34)[C@H]1CC2	8.9 µM	6.4 µM	-6.58 °C	14.3 µM
Cc1c(/N=C2\CCC[C@@H]3[C@H]4CCCN5CCC[C@@H](CN23)[C@@H]45)cccc1[N+](=O)[O-]	> 100 µM	86.1 µM	-1.06 °C	> 100 µM
O=C1CCCC[C@@H]2[C@H]3CCCN4CCC[C@@H](CN12)[C@@H]34	> 100 µM	> 100 µM		> 100 µM
O=C1C[C@@H]2[C@H]3CCCN4CCC[C@@H](CN12)[C@@H]34	> 100 µM	> 100 µM	0.44 °C	> 100 µM
N#Cc1ccccc1/N=C1\CCC[C@@H]2[C@H]3CCCN4CCC[C@@H](CN12)[C@@H]34	> 100 µM	> 100 µM	-1.44 °C	> 100 µM
O=C1CCC[C@@H]2[C@H]3CCCN4CCC[C@@H](CN12)[C@@H]34 [MATRINE]	4330 µM	4510 µM	0.04 °C	5370 µM
c1ccc(Oc2ccc(/N=C3\CCC[C@@H]4[C@H]5CCCN6CCC[C@@H](CN34)[C@@H]56)cc2)cc1	33.7 µM	51.3 µM	-1.3 °C	55.2 µM
